Reference: publication PMC9272679 (Computers in Biology and Medicine, 2022)
Marks after values point to notes of the source that are not given here.

Columns and labels:
A549 = assay: In vitro antiproliferative assay; type: cell-based, human; settings: for mean optical densities: 48 h, SRB, 515 nm
Method in brief: (§1)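 NCI-sourced cells grown in DMEM with 10% FBS, penicillin 25 U/mL and streptomycin 25 U/mL (37 °C, 5% CO2, 95% humidity). 5000–40,000 viable cells/well attached 24 h, then fresh medium with test compound at 0, 0.1, 1.0, 10 or 100 μM for 48 h. TCA-fixed (10%, 1 h RT), 0.4% SRB stain 60 min, acetic acid wash, Tris-solubilised dye read at 515 nm. GI50 and TGI calculated; triplicates, mean ± SD.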

K-562 = assay: In vitro antiproliferative assay; type: cell-based, human; settings: for mean optical densities: 48 h, SRB, 515 nm
Method in brief: as §1

MCF7 = assay: In vitro antiproliferative assay; type: cell-based, human; settings: for mean optical densities: 48 h, SRB, 515 nm
Method in brief: as §1

HOP-62 = assay: In vitro antiproliferative assay; type: cell-based, human; settings: for mean optical densities: 48 h, SRB, 515 nm
Method in brief: as §1

NCI–H226 = assay: In vitro antiproliferative assay; type: cell-based, human; settings: for mean optical densities: 48 h, SRB, 515 nm
Method in brief: as §1

NCI–H322 M = assay: In vitro antiproliferative assay; type: cell-based, human; settings: 48 h; for mean optical densities: NCI–H322 M, SRB, 515 nm
Method in brief: as §1

NCI–H522 = assay: In vitro antiproliferative assay; type: cell-based, human; settings: for mean optical densities: 48 h, SRB, 515 nm
Method in brief: as §1

A549/ATCC = assay: In vitro antiproliferative assay; type: cell-based, human; settings: for mean optical densities: A549/ATCC, 48 h, SRB, 515 nm
Method in brief: as §1

[1] = test system: five cell lines originating from human lungs; assay: In vitro antiproliferative assay; type: cell-based; settings: read-out: IC50 range
Method in brief: as §1

[2] = In vivo pharmacokinetics in rats; design: species or system Male albino Wistar rats; settings: male, Wistar, rat, plasma, po, 5 mg/kg
Method in brief: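 Rats were given test compound at 5 mg/kg BW orally. Blood was drawn hourly over 24 h (24 samples) into Na2EDTA tubes, and plasma was quantified by UPLC. Cmax, Tmax and AUC0-t were taken from the plasma concentration-time curve. K came from the terminal log-linear slope, and AUC0→∞ was calculated as AUC0-t + Clast/K.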

CCNc1nc2ccccc2c2c(=O)c3cc(Cl)ccc3sc12 [RXn-02, 10-chloro-6-(ethylamino)-12H-thiochromeno[2,3-c] quinolin-12-one]
mean optical densities (A549; A549, RXn-02 0.1 μM): 1.997 | mean optical densities (A549; A549, RXn-02 1.0 μM): 1.883 | mean optical densities (A549; A549, RXn-02 10 μM): 1.602** | mean optical densities (A549; A549, RXn-02 100 μM): 1.129** | IC50 (A549; Homo sapiens, A549, 48 h): 48.1 µM | IC50 (K-562; Homo sapiens, K562, 48 h): 100 µM | mean optical densities (K-562; K-562, RXn-02 0.1 μM): 1.771 | mean optical densities (K-562; K-562, RXn-02 1.0 μM): 1.668 | mean optical densities (K-562; K-562, RXn-02 10 μM): 1.242 | mean optical densities (K-562; K-562, RXn-02 100 μM): 1.056* | IC50 (MCF7; Homo sapiens, MCF7, 48 h): 47 nM | mean optical densities (MCF7; MCF7, RXn-02 0.1 μM): 1.083 | mean optical densities (MCF7; MCF7, RXn-02 1.0 μM): 0.873 | mean optical densities (MCF7; MCF7, RXn-02 10 μM): 0.735*** | mean optical densities (MCF7; MCF7, RXn-02 100 μM): 0.699*** | mean optical densities (HOP-62; HOP-62, RXn-02 0.1 μM): 1.859 | mean optical densities (HOP-62; HOP-62, RXn-02 1.0 μM): 1.761 | mean optical densities (HOP-62; HOP-62, RXn-02 10 μM): 1.463* | mean optical densities (HOP-62; HOP-62, RXn-02 100 μM): 0.319*** | IC50 (HOP-62; Homo sapiens, HOP-62, 48 h): 13.3 µM | IC50 (NCI–H226; Homo sapiens, NCI-H226, 48 h): 33.2 µM | mean optical densities (NCI–H226; NCI–H226, RXn-02 0.1 μM): 2.389 | mean optical densities (NCI–H226; NCI–H226, RXn-02 1.0 μM): 2.367 | mean optical densities (NCI–H226; NCI–H226, RXn-02 10 μM): 2.142* | mean optical densities (NCI–H226; NCI–H226, RXn-02 100 μM): 1.704** | IC50 (NCI–H322 M; Homo sapiens, NCI-H322M): 69.5 µM | mean optical densities (NCI–H322 M; RXn-02 0.1 μM): 1.491 | mean optical densities (NCI–H322 M; RXn-02 1.0 μM): 1.386 | mean optical densities (NCI–H322 M; RXn-02 10 μM): 1.209* | mean optical densities (NCI–H322 M; RXn-02 100 μM): 1.020* | IC50 (NCI–H522; Homo sapiens, NCI-H522, 48 h): 24.8 µM | mean optical densities (NCI–H522; NCI–H522, RXn-02 0.1 μM): 2.405 | mean optical densities (NCI–H522; NCI–H522, RXn-02 1.0 μM): 2.362 | mean optical densities (NCI–H522; NCI–H522, RXn-02 10 μM): 2.110* | mean optical densities (NCI–H522; NCI–H522, RXn-02 100 μM): 1.395** | mean optical densities (A549/ATCC; RXn-02 0.1 μM): 1.997 | mean optical densities (A549/ATCC; RXn-02 1.0 μM): 1.883 | mean optical densities (A549/ATCC; RXn-02 10 μM): 1.602** | mean optical densities (A549/ATCC; RXn-02 100 μM): 1.129** | IC50 (A549/ATCC; Homo sapiens, A549, 48 h): 48.1 µM | IC50 [1]: 33.2 to 69.5 µM | AUC(0-t) [2]: 18900 ng·h/mL | Cmax [2]: 1760 ng/mL
